This is a sample that favours compounds with a hit; in the whole collection about 4.5% have one here.
OX1R antag-1 – antagonists of human orexin 1 receptor (OX1R). O43613. OX1R-expressing cells, FRET antagonist read-out. inhibition, % at 6.6 µM. hit rate 1.8% among 330,000. AID 485270; in the data active means inhibition mostly above about 38%, no sharp cut-off; inactive means mostly below about 40%;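 further: 0% = agonist challenge alone and 100% = reference antagonist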
OX1R antag-2 – human HCRTR1 antagonism. O43613. CHO/OX1R cells, Fluo-8 calcium fluorescence, orexin A. inhibition, % at 5 µM. hit rate 0.43% among 330,000. AID 434989;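 active means inhibition above its plate's threshold, mean inhibition of all tested compounds on the plate plus 3 SD, cut at about 37% in these data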;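 further: 0% = orexin A challenge wells and 100% = SB-334867-A antagonist wells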
GPR7 antag – antagonists of human GPR7 (neuropeptides B/W receptor 1). inhibition, % at 4.4 µM. hit rate 1.1% among 290,000. AID 1861. P48145. GPR7-expressing cells, fluorescence antagonist assay; in the data active means inhibition above about 16%, passing the limit was not always enough;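 further: cells stimulated with the agonist NPW; 0% = agonist with vehicle and 100% = vehicle without agonist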
Target sequence (P48145 whole entry, looked up): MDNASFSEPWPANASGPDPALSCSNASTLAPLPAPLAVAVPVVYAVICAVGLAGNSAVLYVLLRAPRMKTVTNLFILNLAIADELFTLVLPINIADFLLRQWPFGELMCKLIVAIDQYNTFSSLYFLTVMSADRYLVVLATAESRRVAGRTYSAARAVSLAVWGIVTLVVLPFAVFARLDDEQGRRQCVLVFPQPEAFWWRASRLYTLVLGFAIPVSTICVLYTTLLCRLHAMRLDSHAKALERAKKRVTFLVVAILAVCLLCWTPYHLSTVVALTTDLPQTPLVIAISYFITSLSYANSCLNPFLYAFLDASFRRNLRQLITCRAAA
TAAR1 agonist – human TAAR1 agonism | Q96RJ0 | CHO RD-HGA16 TAAR1, Fluo-8 calcium fluorescence; vehicle wells 0%, saturating PEA agonist 100% | activation, % at 3 µM | hit rate 0.99% among 360,000;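 active means activation above the mean activation of all test compounds in the run plus 3 SD, cut at about 38% in these data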
Target sequence (Q96RJ0 whole entry, looked up): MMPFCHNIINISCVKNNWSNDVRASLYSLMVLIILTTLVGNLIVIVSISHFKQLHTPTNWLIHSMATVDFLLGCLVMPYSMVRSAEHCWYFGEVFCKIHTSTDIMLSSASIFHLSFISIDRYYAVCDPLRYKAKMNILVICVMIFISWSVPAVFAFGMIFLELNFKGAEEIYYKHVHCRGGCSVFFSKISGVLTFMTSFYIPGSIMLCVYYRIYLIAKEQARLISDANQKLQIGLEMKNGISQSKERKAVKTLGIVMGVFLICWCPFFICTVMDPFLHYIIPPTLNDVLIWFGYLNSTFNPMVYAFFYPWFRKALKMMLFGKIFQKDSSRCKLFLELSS
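System: CHO-derived RD-HGA16 cells with stable Gα16 and human TAAR1. Times: 17-24 h plating, Fluo-8 75 min 37 °C, 30 min RT. Measured by: calcium-sensitive Fluo-8 signal, excitation 470-495, emission 515-575 nm. Read-out basis: % activation relative to PEA EC100 response. Control set: DMSO and PEA EC100. Repeats: no replicates (n 1).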
TAAR1 antag – antagonists of human TAAR1; Q96RJ0; CHO RD-HGA16 TAAR1, Fluo-8 calcium fluorescence, antagonist; inhibition, % at 3 µM; hit rate 1.5% among 360,000;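 active means inhibition above a per-plate cutoff, the mean inhibition of test compounds on that plate plus 3 SD, cut at about 49% in these data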;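 further: 0% = DMSO plus EC80 beta-PEA response and 100% = DMSO alone without agonist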
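Test system – hTAAR1-expressing CHO RD-HGA16 cells, Gα16-coupled · Also added – β-PEA at EC80 concentration, post-compound challenge · Compound – 3 µM, single point · Incubation – dye loading 75 min at 37 °C, then 30 min room temperature · Measured by – Fluo-8 intracellular calcium dye fluorescence, real-time kinetic reads · Benchmarks – vehicle and agonist controls · Replicates – singlicate, one well per test compound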
CHO parental Ca – signal in parental CHO cells, OX1R antagonist counter-screen; parental CHO-K1, ATP-induced calcium, Fluo-8 fluorescence; inhibition, % at 5.6 µM; hit rate 0.63% among 330,000;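 active means inhibition above that plate's mean sample inhibition plus 3 SD, cut at about 26% in these data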;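 further: 0% = ATP-challenged DMSO wells and 100% = DMSO wells without ATP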
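Test system: untransfected parental CHO cell line. Compound: one dose, 5.6 µM nominal. Detection: intracellular calcium via Fluo-8 no-wash fluorescent dye. Measure: % inhibition. Benchmarks: ATP-challenged DMSO wells low, unchallenged DMSO wells high.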
GPR7 antag conf – confirmation of human GPR7 antagonists; shares compounds with GPR7 antag; GPR7-expressing cells, calcium fluorescence antagonist mode; inhibition, % at 4.4 µM; hit rate 52% among 2,400; in the data active means inhibition above about 24%;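 further: stimulated with the GPR7 agonist NPW; 0% = agonist plus vehicle and 100% = vehicle alone without agonist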
MCHR1 antag – counter-screen for GPR7 antagonists: antagonists of human MCHR1; inhibition, % at 4.4 µM; hit rate 62% among 2,400; MCHR1-expressing cells, fluorescence antagonist assay; shares compounds with GPR7 antag; in the data active means inhibition above about 22%;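 further: 0% = vehicle with agonist and 100% = vehicle without agonist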
Active calls of the source: *; . = not tested or not shown.

SMILES	OX1R antag-1	OX1R antag-2	GPR7 antag	TAAR1 agonist	TAAR1 antag	CHO parental Ca	GPR7 antag conf	MCHR1 antag
COc1ccc(C=O)cc1COc1ccc([N+](=O)[O-])c(C)c1	20	-16	23*	-1	9	-10	49*	44*
CCc1ccc(C(C)NC(=S)NCc2ccc(F)cc2)cc1 (stereo unspecified)	15	0	31*	40*	44	14	43*	75*
CCc1cc2c(nc1CC)CCCN2S(=O)(=O)c1ccc(C)cc1	.	.	.	5	4	.	.	.
Clc1cccc(-c2nc3c4ccccc4ccn3c2Cc2ccsc2)c1	.	.	.	-1	-30	.	.	.
CCO[C@H]1OC(C(=O)NCc2ccccc2)=C[C@@H](c2ccc3c(c2)OCO3)[C@@H]1CCCO	20	-9	33*	50*	17	-11	18	16
Cc1cccc(CN2CCN(C3CN(CCc4ccccc4)S(=O)(=O)C3)CC2)c1 (stereo unspecified)	.	.	.	18	-26	.	.	.
Cn1c(SCC(=O)Nc2ccccc2Br)nnc1-c1cnccn1	-5	8	-5	10	-11	16	.	.
CN1CCN(c2nc(-c3ccc(Cl)cc3)nc3ccccc23)CC1	.	.	53*	9	4	.	41*	36*
CN(C)S(=O)(=O)n1cc(/C=C(\NC(=O)c2ccccc2Cl)C(=O)N2CCCC2)c2ccccc21	3	-7	31*	14	45	-19	10	34*
O=c1c2cc(NC(=S)NCCCN3CCC(Cc4ccccc4)CC3)ccc2nc2n1CCCCC2	16	-4	22*	27	8	-6	52*	73*
COc1ccc(CCN2CCC(CN3C(=S)NC[C@@H]3Cc3ccccc3)CC2)cc1OC	.	.	.	1	-2	.	.	.
O=C(CCc1ccccc1)N1CCN(c2ccc([N+](=O)[O-])cc2)CC1	24	8	26*	-1	-1	3	37*	37*
Cc1sc2ncnc(NCC3(N4CCOCC4)CCCCC3)c2c1C	10	-37	-12	0	-26	-23	.	.
CCCCc1c(-c2ccccc2OC)ncn1Cc1ccc(C)cc1	.	.	.	6	28	.	.	.
O=c1[nH]n2c(=O)c3c([nH]c2c1N=Nc1cccc(Cl)c1)CCC3	19	4	2	-4	8	-11	.	.
O=C(Nc1ccc2ncccc2c1)c1ccccc1Br	11	-11	-17	.	.	-11	.	.
Cn1nnnc1Sc1ncnc2scc(-c3ccc(Cl)cc3)c12	11	-34	.	-1	-1	-22	.	.
O=C(NCCCC1CCCC1)C1CCC(=O)N(Cc2ccc(Cl)cc2)C1 (stereo unspecified)	13	-40	28*	-2	-33	-29	4	-6
c1ccc(CNc2ncnc3sccc23)cc1	10	25	7	3	13	20	.	.
O=C(N/N=C/c1cc2c(cc1[N+](=O)[O-])OCO2)c1ccc2c(c1)OCO2	7	-20	-4	1	-28	-3	.	.
COC(=O)c1ccc(CSCc2ccc(C#N)cc2)cc1	4	-14	48*	.	.	10	55*	56*
CCc1ccc(CSc2nccn2-c2ccccc2)cc1	28	-8	27*	25	27	-17	-9	40*
Cc1ccccc1Nc1nc(NCc2ccco2)c2ccccc2n1	38	10	27*	24	-41	11	14	63*
Cc1nc2ccc([N+](=O)[O-])cc2c(=O)n1Cc1cccc(Br)c1	28	-15	47*	6	29	7	32*	35*
Cc1[nH]c2ccccc2c1CC(=O)Nc1ccc(Nc2cccnc2)c(-c2ccc(Oc3ccccc3)cc2)c1	.	.	.	0	9	.	.	.
SMILES	OX1R antag-1	OX1R antag-2	GPR7 antag	TAAR1 agonist	TAAR1 antag	CHO parental Ca	GPR7 antag conf	MCHR1 antag
COc1ccc(NC(=O)/C(Cl)=C(/Cl)S(=O)Cc2ccccc2Cl)cn1 (stereo unspecified)	.	.	40*	.	.	.	76*	91*
CCOC(=O)c1sc(NC(=O)Nc2ccc(Cl)cc2)cc1C	86*	67*	35*	13	82*	79*	63*	72*
CCOC(=O)[C@]12CCC=C1N(Cc1ccccc1)C(=O)[C@H](CC(=O)NCCC(C)C)C2	.	.	.	2	-14	.	.	.
Oc1cc(CNC2CCCCC2)c(O)cc1CNC1CCCCC1	.	.	.	3	-6	.	.	.
COc1ccc(C2Nc3ccccc3C(=O)N2Cc2ccccc2)cc1 (stereo unspecified)	-6	-16	-8	0	5	-14	.	.
Cc1cc(N/N=C/c2cccc(Cl)c2)nc(NCc2ccccc2)n1	26	-7	6	24	-7	-23	.	.
O=C1NC(=Nc2ccccc2)c2c1cccc2[N+](=O)[O-]	74*	-3	32*	5	-19	-5	-4	-14
CN(C)c1ccc(N=Nc2ccccc2C(=O)OCC(=O)N(C)C2CCCCC2)cc1	37	-18	25*	2	-29	55*	31*	76*
CCS(=O)(=O)c1ncc(Cl)c(C(=O)Nc2ccc(S(=O)(=O)N(C)c3ccccc3)cc2)n1	46*	51*	61*	6	56*	52*	96*	98*
C/C(=N/NC(=O)c1cccs1)c1cccc(NC(=O)C2CC2)c1	29	-18	36*	1	-2	-1	-5	8
C[C@@H](C(=O)NC1CCCC1)N1C(=O)N2CCc3c([nH]c4ccccc34)[C@@]2(C)C1=O	18	-9	26*	7	7	-2	23	6
CCOC(=O)c1ccc(NC(=O)NC2=NCCS2)cc1	.	.	.	5	-16	.	.	.
CC1(C)c2[nH]c3ccccc3c2C[C@H]2C(=O)N(Cc3ccc(F)cc3)C(=O)N21	19	-16	.	16	39	-18	.	.
CC(=O)N1CCN(CC(=O)Nc2ccc3c(c2)CCC3)CC1	22	-6	23*	3	11	-6	-10	-1
